{"source": "ChEMBL document CHEMBL3792346", "about": "“Thiazolino 2-Pyridone Amide Inhibitors of Chlamydia trachomatis Infectivity” (J Med Chem, 2016)", "key": {"Chlamydia trachomatis [1]": {"test_system": "Chlamydia trachomatis", "experiment": "Drug uptake in Chlamydia trachomatis serovar LGV-L2 inclusion infected in human HeLa cells at 1 uM coadministered with 8-Cyclopropyl-7-(naphthalen 1-ylmethyl)-5-oxo-N-(3-methylphenyl)-2,3-dihydro-5H-[1,3]thiazolo[3,2-a]pyridine-3-carboxamide after 48 hrs by laser confocal microscopy", "type": "ADME, organism-based", "procedure,_shortened": "(§1)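 Infected HeLa (LGV-L2, MOI 0.5) given 1 µM fluorescent analogue alone or with equimolar competitor, added together directly after infection and kept to end; fixed, anti-MOMP stained, confocal imaged with identical settings; fluorescence per inclusion divided by inclusion area in >40 inclusions; two-tailed t-test; ≥2 independent experiments.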"}, "Chlamydia trachomatis [2]": {"test_system": "Chlamydia trachomatis", "experiment": "Drug uptake in Chlamydia trachomatis serovar LGV-L2 inclusion infected in human HeLa cells at 1 uM coadministered with 6-Amino-8-cyclopropyl-7-(naphthalen-1-ylmethyl)-5-oxo-N-phenyl-2,3-dihydro-5H-[1,3]thiazolo[3,2-a]pyridine 3-carboxamide after 48 hrs by laser confocal microscopy", "type": "ADME, organism-based", "procedure,_shortened": "as §1"}, "Chlamydia trachomatis [3]": {"test_system": "Chlamydia trachomatis", "experiment": "Drug uptake in Chlamydia trachomatis serovar LGV-L2 inclusion infected in human HeLa cells at 1 uM after 48 hrs by laser confocal microscopy", "type": "ADME, organism-based", "procedure,_shortened": "(§2)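 HeLa on coverslips infected with LGV-L2 at MOI 0.5 in HBSS; after 60 min, fresh medium with fluorescent compound or BODIPY control (1 µM) added, left to 48 hpi; PBS-washed, 4% paraformaldehyde fixed, Triton-permeabilized, BSA-blocked, anti-MOMP/rhodamine stained; confocal imaging, 60× oil, Z-stack projections; ≥2 independent experiments.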"}, "Chlamydia trachomatis [4]": {"test_system": "Chlamydia trachomatis", "experiment": "Antimicrobial activity against Chlamydia trachomatis serovar LGV-L2 infected in human HeLa cells at 2.5 uM after 48 hrs", "type": "functional", "procedure,_shortened": "(§3)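 HeLa cells infected with LGV-L2 at MOI 0.1-0.5; compounds added at 1 hpi, tested at 2.5 µM then 5 or 10 µM or 1, 0.5, 0.25, 0.1 µM; after ~48 h, osmotic lysis, SPG restored, 10-fold dilutions reinfect fresh HeLa; IFUs counted by automated imaging versus DMSO; Reinfect95 = lowest concentration consistently giving 95% IFU reduction; ≥2 experiments in triplicate.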"}, "[5]": {"experiment": "1-octanol-potassium phosphate buffer partition co-efficient, log P of the compound incubated overnight by shake-flask method", "type": "physicochemical", "procedure,_shortened": "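Miniaturized shake-flask: 1-octanol pre-saturated with 0.1 M potassium phosphate pH 7.4 and buffer pre-saturated with octanol mixed 1:3 and 1:6; compound added from 10 mM DMSO stock; rotated overnight at rt, centrifuged 3500 rpm 30 min; each phase diluted in 60% acetonitrile with warfarin internal standard, quantified by UHPLC-MS/MS against 1-1000 nM external curve; ketoconazole control.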"}, "Chlamydia trachomatis [6]": {"test_system": "Chlamydia trachomatis", "experiment": "Antimicrobial activity against Chlamydia trachomatis serovar LGV-L2 infected in human HeLa cells at 10 uM measured 44 hrs post infection relative to control", "type": "functional"}, "Chlamydia trachomatis [7]": {"test_system": "Chlamydia trachomatis", "experiment": "Antimicrobial activity against Chlamydia trachomatis serovar LGV-L2 infected in human HeLa cells assessed as decrease in relative inclusion forming units measured 44 to 48 hrs post infection by DAPI staining-based assay", "type": "functional, organism-based", "procedure,_shortened": "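HeLa229 cells infected with serovar LGV-L2 at MOI 0.3; compounds in DMSO added at 1 hpi as 8-step halving dilutions from 2 to 0.0156 µM; after 44-48 h, osmotic lysis with cold water, SPG restored, lysate 10-fold serially diluted onto fresh HeLa; after 44-48 h, methanol-fixed, anti-Chlamydia/FITC stained, IFUs counted by automated scanner relative to DMSO; EC50 by nonlinear regression, ≥3 independent experiments.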"}, "Chlamydia trachomatis [8]": {"test_system": "Chlamydia trachomatis", "experiment": "Antimicrobial activity against Chlamydia trachomatis serovar D infected in human HeLa cells at 10 uM measured 44 hrs post infection relative to control", "type": "functional"}, "Chlamydia trachomatis [9]": {"test_system": "Chlamydia trachomatis", "experiment": "Antimicrobial activity against Chlamydia trachomatis serovar LGV-L2 infected in human HeLa cells measured 44 to 48 hrs post infection by DAPI staining-based assay", "type": "functional, organism-based"}, "[10]": {"experiment": "Cytotoxicity against human HeLa cells assessed as cell viability at 10 uM after 48 hrs by resazurin assay relative to control", "type": "cell-based", "conditions": "read-out: Activity; call rule not given here", "procedure,_shortened": "(§4)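 Uninfected HeLa seeded in RPMI, next day switched to colorless DMEM with 10% FBS, 2 mM glutamine; compounds added in triplicate, 48 h at 37 °C; resazurin added, 3 h at 37 °C dark; fluorescence ex 535/em 595 nm; cell-free wells with compound check direct resazurin reduction; mean of three experiments in triplicate, SD over nine replicates.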"}, "Chlamydia trachomatis [11]": {"test_system": "Chlamydia trachomatis", "experiment": "Antimicrobial activity against Chlamydia trachomatis serovar A infected in human HeLa cells at 10 uM measured 44 hrs post infection relative to control", "type": "functional"}, "Chlamydia trachomatis [12]": {"test_system": "Chlamydia trachomatis", "experiment": "Antimicrobial activity against Chlamydia trachomatis serovar LGV-L2 infected in human HeLa cells assessed as concentration require to reduce relative inclusion forming units by 95% after 48 hrs", "type": "functional", "procedure,_shortened": "as §3"}, "[13]": {"experiment": "Cytotoxicity against human HeLa cells assessed as cell viability at 25 uM after 48 hrs by resazurin assay relative to control", "type": "cell-based", "conditions": "read-out: Activity", "procedure,_shortened": "as §4"}, "[14]": {"experiment": "1-octanol-potassium phosphate buffer distribution co-efficient, log D of the compound incubated overnight at pH 7.4 by shake-flask method"}, "Escherichia coli": {"test_system": "Escherichia coli", "experiment": "Effect on growth of Escherichia coli MW100 at 50 uM incubated for 8 hrs measured every hour during incubation", "type": "organism-based", "conditions": "in vivo", "procedure,_shortened": "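E. coli MW100 overnight LB cultures at 37 °C diluted to OD600 0.05 in LB with DMSO or 50 µM compound; grown 8 h with OD600 read hourly and visual inspection; triplicate.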"}, "[15]": {"experiment": "Dissociation constant, pKa of the compound by UV-visible spectrophotometry", "type": "physicochemical", "procedure,_shortened": "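Spectrophotometric titration: 2–5 µL of 10 mM DMSO stock in phosphate buffer with 20-50% (wt/wt) methanol cosolvent and ISA water; titrated pH 2-12 high to low under argon at 25 ± 1 °C, UV–vis spectra by D-PAS; electrode blank-calibrated pH 1.8-12.0 each run; precipitation monitored at 500 nm.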"}, "[16]": {"experiment": "Effect on growth of Lactobacillus crispatus CCUG 27076A at 50 uM after 48 hrs", "procedure,_shortened": "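L. crispatus CCUG 27076A in MRS broth at 37 °C, 5% CO2; overnight culture diluted 1:20 and grown 48 h with 50 µM compound or 1% DMSO.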"}, "Chlamydia trachomatis [17]": {"test_system": "Chlamydia trachomatis", "experiment": "Antimicrobial activity against Chlamydia trachomatis serovar D infected in human HeLa cells assessed as decrease in relative inclusion forming units measured 44 to 48 hrs post infection by DAPI staining-based assay", "type": "functional, organism-based"}, "Candida albicans": {"test_system": "Candida albicans", "experiment": "Effect on growth of Candida albicans SC314 at 50 uM measured every 2 hrs by microscopy", "type": "organism-based", "conditions": "in vivo", "procedure,_shortened": "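C. albicans SC314 grown overnight at 30 °C, diluted to OD600 0.05, grown to OD600 0.2, then compound added at 10 and 50 µM and grown to saturation; sampled every 2 h for microscopic yeast:hyphal ratio.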"}, "HeLa": {"test_system": "HeLa", "experiment": "Drug uptake in human HeLa cells infected with Chlamydia trachomatis serovar LGV-L2 at 1 uM after 48 hrs by laser confocal microscopy", "type": "ADME, cell-based", "procedure,_shortened": "as §2"}}, "data": [{"smiles": "CC1=CC(C)=[N+]2C1=C(CCc1cc(=O)n3c(c1C1CC1)SCC3C(=O)Nc1cccc(C)c1)c1c(C)cc(C)n1[B-]2(F)F", "note": "(stereo not given)", "values": [{"measurement": "Drug uptake", "setting": "Chlamydia trachomatis [1]", "result": "Not Active"}, {"measurement": "Drug uptake", "setting": "Chlamydia trachomatis [2]", "result": "Not Active"}, {"measurement": "Drug uptake", "setting": "Chlamydia trachomatis [3]", "result": "Active"}, {"measurement": "Activity", "setting": "Chlamydia trachomatis [4]", "result": ">95", "unit": "%"}]}, {"smiles": "O=C(Nc1ccccc1)c1csc2c(C3CC3)c(Cc3cccc4ccccc34)cc(=O)n12", "values": [{"measurement": "logP", "setting": "[5]", "result": 5}, {"measurement": "fold change (FC)", "setting": "Chlamydia trachomatis [6]", "result": ">=10000"}, {"measurement": "EC50", "setting": "Chlamydia trachomatis [7]", "result": 254, "unit": "nM"}, {"measurement": "fold change (FC)", "setting": "Chlamydia trachomatis [8]", "result": ">=10000"}, {"measurement": "EC50", "setting": "Chlamydia trachomatis [9]", "result": 1250, "unit": "nM"}, {"measurement": "viability at 48 h, 10 µM", "setting": "[10]", "result": 87, "unit": "%"}, {"measurement": "fold change (FC)", "setting": "Chlamydia trachomatis [11]", "result": ">=10000"}, {"measurement": "Activity", "setting": "Chlamydia trachomatis [12]", "result": 2.5, "unit": "µM"}, {"measurement": "viability at 48 h, 25 µM", "setting": "[13]", "result": 73, "unit": "%"}]}, {"smiles": "Nc1c(Cc2cccc3ccccc23)c(C2CC2)c2n(c1=O)C(C(=O)Nc1ccccc1)CS2", "note": "(stereo not given)", "values": [{"measurement": "logD", "setting": "[14]", "result": 4.3}, {"measurement": "Activity", "setting": "Escherichia coli", "result": "Non-toxic"}, {"measurement": "EC50", "setting": "Chlamydia trachomatis [7]", "result": 59, "unit": "nM"}, {"measurement": "viability at 48 h, 10 µM", "setting": "[10]", "result": 101, "unit": "%"}, {"measurement": "pKa", "setting": "[15]", "result": 2.4}, {"measurement": "Activity", "setting": "Chlamydia trachomatis [12]", "result": 0.25, "unit": "µM"}, {"measurement": "Activity", "setting": "[16]", "result": "Non-toxic"}, {"measurement": "EC50", "setting": "Chlamydia trachomatis [17]", "result": 58, "unit": "nM"}, {"measurement": "Activity", "setting": "Candida albicans", "result": "Non-toxic"}, {"measurement": "viability at 48 h, 25 µM", "setting": "[13]", "result": 98, "unit": "%"}]}, {"smiles": "CC1=CC(C)=[N+]2C1=C(C)c1c(C)cc(C)n1[B-]2(F)F", "values": [{"measurement": "Drug uptake", "setting": "Chlamydia trachomatis [3]", "result": "Not Active"}, {"measurement": "Drug uptake", "setting": "HeLa", "result": "Not Active"}]}]}
